Test results published in paper PMC2939729 (Cancer cell, 2010).

Experiments:
TNK1 [1] = molecular target: T1, TNK1 (Homo sapiens, UniProt Q13470); assay: in vitro ATP-site competition binding assay, panel of 402 kinases; conditions: 10 μM inhibitor
T1 sequence (Q13470 1-666): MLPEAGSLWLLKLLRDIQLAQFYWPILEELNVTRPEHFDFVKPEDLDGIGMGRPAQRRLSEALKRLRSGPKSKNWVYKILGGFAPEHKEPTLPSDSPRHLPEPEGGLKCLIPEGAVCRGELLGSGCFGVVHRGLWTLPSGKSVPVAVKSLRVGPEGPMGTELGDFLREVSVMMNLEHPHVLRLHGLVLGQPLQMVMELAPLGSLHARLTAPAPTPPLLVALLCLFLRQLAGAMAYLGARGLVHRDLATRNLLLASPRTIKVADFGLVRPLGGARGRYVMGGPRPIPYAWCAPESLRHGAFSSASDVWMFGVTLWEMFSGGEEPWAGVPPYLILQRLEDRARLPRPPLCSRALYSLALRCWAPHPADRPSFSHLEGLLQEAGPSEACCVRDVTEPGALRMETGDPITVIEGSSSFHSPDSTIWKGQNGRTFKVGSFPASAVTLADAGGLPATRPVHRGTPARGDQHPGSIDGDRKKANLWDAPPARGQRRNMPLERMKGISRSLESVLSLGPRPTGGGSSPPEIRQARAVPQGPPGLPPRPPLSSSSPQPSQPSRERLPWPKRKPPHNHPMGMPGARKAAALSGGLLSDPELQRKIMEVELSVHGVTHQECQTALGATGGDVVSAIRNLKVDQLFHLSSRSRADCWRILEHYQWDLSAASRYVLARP

TNK1 [2] = molecular target: T1, TNK1; assay: Inhibitory effect on TNK1 in vitro and in vivo
[3] = Pharmacokinetics in Sprague-Dawley rats; format: in vivo; conditions: single oral dose of 2 mg/kg
PLK4 = molecular target: T2, PLK4 (Homo sapiens, UniProt O00444); assay: in vitro ATP-site competition binding assay, panel of 402 kinases; conditions: 10 μM inhibitor
T2 sequence (O00444 1-970): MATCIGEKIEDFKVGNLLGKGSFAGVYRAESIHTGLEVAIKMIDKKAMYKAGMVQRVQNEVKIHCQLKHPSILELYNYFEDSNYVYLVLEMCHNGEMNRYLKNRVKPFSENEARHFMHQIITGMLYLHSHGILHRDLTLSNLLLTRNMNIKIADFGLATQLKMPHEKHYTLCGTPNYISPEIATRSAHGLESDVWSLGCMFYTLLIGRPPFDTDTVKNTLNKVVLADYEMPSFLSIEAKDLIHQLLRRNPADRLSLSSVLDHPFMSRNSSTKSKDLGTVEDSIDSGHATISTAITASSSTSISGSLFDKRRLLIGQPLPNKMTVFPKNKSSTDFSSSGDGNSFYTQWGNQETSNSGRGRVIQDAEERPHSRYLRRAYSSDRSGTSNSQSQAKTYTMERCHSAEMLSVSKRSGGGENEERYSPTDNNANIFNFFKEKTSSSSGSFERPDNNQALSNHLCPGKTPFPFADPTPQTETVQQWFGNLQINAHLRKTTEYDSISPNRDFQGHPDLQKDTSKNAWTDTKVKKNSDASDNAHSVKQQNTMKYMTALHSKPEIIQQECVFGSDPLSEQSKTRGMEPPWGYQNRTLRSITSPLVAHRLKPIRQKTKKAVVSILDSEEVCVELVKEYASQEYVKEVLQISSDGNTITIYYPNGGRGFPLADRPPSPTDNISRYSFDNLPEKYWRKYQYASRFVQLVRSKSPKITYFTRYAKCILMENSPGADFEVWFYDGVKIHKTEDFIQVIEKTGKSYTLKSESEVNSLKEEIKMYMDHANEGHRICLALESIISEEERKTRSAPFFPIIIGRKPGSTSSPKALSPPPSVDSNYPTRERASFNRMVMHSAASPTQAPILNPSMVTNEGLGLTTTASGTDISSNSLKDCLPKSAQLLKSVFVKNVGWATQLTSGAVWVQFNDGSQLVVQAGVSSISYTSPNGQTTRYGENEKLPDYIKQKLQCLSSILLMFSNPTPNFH

BMK1 [4] = molecular target: T3, BMK1 (Homo sapiens, UniProt Q13164); assay: in vitro kinase assay of BMK1 immunoprecipitated from HEK293 cells; format: biochemical; conditions: BMK1 immunoprecipitated from HEK293 co-transfected with MEK5D and BMK1
Target sequence in this assay (Q13164 whole entry, species assumed): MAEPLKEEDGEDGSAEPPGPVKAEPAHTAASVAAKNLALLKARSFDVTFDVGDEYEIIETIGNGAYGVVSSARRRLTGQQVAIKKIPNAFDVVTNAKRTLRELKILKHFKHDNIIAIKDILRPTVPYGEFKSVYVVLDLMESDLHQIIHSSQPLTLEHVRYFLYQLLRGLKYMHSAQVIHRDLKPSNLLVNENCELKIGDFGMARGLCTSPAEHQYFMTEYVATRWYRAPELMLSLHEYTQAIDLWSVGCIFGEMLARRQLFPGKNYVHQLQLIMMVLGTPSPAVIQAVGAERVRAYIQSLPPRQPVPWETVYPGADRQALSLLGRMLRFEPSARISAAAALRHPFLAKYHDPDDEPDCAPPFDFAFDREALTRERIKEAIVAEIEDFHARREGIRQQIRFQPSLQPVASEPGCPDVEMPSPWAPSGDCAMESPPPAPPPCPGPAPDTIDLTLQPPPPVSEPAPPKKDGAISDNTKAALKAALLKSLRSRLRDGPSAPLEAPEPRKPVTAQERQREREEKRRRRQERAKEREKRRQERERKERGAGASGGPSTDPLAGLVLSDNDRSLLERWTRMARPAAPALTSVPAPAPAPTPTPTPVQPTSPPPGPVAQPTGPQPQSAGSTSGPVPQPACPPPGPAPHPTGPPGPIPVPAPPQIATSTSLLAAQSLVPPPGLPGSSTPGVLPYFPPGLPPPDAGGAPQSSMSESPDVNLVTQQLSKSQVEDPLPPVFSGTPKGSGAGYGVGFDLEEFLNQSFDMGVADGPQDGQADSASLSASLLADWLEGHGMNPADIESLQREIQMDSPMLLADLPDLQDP

[5] = tested on: BMK1-dependent transactivating activity of MEF2C; assay: Trans-reporter assay of BMK1-dependent MEF2C transactivating activity in HEK293; format: cell-based; conditions: HEK293, 5 μM for 16 hr, luciferase
BMK1 [6] = molecular target: T3, BMK1; assay: in vitro ATP-site competition binding assay, panel of 402 kinases; conditions: 10 μM inhibitor
Target sequence in this assay (Q13164 whole entry, species assumed): as above

BMK1 [7] = molecular target: T3, BMK1; assay: EGF-induced BMK1 activation in HeLa cells; format: cell-based; conditions: 1 μM compound for one hour, EGF 17 min
Target sequence in this assay (Q13164 whole entry): as the sequence (Q13164 whole entry, species assumed) above

[8] = tested on: basic fibroblast growth factor (bFGF) induced angiogenesis; assay: bFGF-induced angiogenesis in Matrigel plugs; format: in vivo; conditions: mice, Matrigel with 400 ng/mL bFGF, treated for 6 days
In short: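 Mice were implanted with Matrigel containing 400 ng/mL bFGF and treated with test compound or vehicle for 6 days, starting the next day. Plugs were harvested, sectioned and stained with Masson's trichrome (6 mice, 9 slices), and plug hemoglobin content was measured. Student's t test was used.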

HeLa cells = assay: HeLa cell proliferation, MTT assay; format: cell-based, human; conditions: 5 μM, 48 hr, compared with Ad-BMK1(AEF)

CCOc1cc(N2CCC(O)CC2)ccc1Nc1ncc2c(n1)N(C)c1ccccc1C(=O)N2C [XMD8-92]
displacement by XMD8-92 (TNK1 [1]): greater than 90%
inhibitory effect on TNK1 (TNK1 [2]): no significant inhibitory effect
maximal plasma concentrations [3]: approximately 500 nM
time of maximal plasma concentrations [3]: ≤ 30 min
plasma concentration remaining 8 hr post dose ([3]; 8 hr): 34 nM
displacement by XMD8-92 (PLK4): greater than 90%
BMK1 activity in in vitro kinase assays (BMK1 [4]): significantly reduced
BMK1-dependent transactivating activity of MEF2C [5]: dramatically reduced
displacement by XMD8-92 (BMK1 [6]): greater than 90%
Growth factor-induced activation of cellular BMK1 (BMK1 [7]): effectively blocked
bFGF induced angiogenesis in Matrigel plugs [8]: significantly inhibits
extent of inhibition of proliferation (HeLa cells): indistinguishable from that by dominant negative BMK1
